The source of these data is ChEMBL document CHEMBL4196201, “Discovery of N-(4-{[5-Fluoro-7-(2-methoxyethoxy)quinazolin-4-yl]amino}phenyl)-2-[4-(propan-2-yl)-1 H-1,2,3-triazol-1-yl]acetamide (AZD3229), a Potent Pan-KIT Mutant Inhibitor for the Treatment of Gastrointestinal Stromal Tumors” (J Med Chem, 2018).

Series [1] in a line: Cytotoxicity in mouse parental BA/F3 cells incubated for 72 hrs by MTS assay. The format is cell-based, BaF3. For orientation: Tetrazolium dyes change colour on reduction, which living cells bring about.
For series [2], the target named is Platelet-derived growth factor receptor beta (Homo sapiens) (UniProt P09619). The series is described as follows: Inhibition of TEL-fused PDGFRbeta (unknown origin) transfected in mouse BA/F3 cells assessed as inhibition of cell growth incubated for 72 hrs by MTS assay. The class given is cell-based.
The subject of series [3] is BaF3. The series is described as follows: Antitumor activity against mouse BA/F3 cells expressing Kit exon 11 deletion (557 to 558 residues) and D816H mutant (unknown origin) allografted in CB17 SCID mouse assessed as inhibition of tumor growth at 300 mg/kg, po qd measured on last day of dosing. The format is functional. The following applies: read-out: TGI. An outline of the steps:
(§1)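 Ba/F3 cells bearing the KIT exon 11 del/D816H or exon 11 del/V654A mutation were grown as allografts in mice. Compounds were given p.o. once (QD) or twice daily (BD), and vehicle was given BD p.o. Tumor growth inhibition and regression (%) were taken on the last day of dosing. p-values were calculated relative to vehicle.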

Series [4] concerns BaF3. The series is described as follows: Antitumor activity against mouse BA/F3 cells expressing Kit exon 11 deletion (557 to 558 residues) and V654 mutant (unknown origin) allografted in CB17 SCID mouse assessed as inhibition of tumor growth at 300 mg/kg, po qd measured on last day of dosing. The format is functional. The following applies: read-out: TGI. An outline of the steps: as §1

Series [5] has as its system BaF3. The series is described as follows: Antitumor activity against mouse BA/F3 cells expressing Kit exon 11 deletion (557 to 558 residues) and D816H mutant (unknown origin) allografted in CB17 SCID mouse assessed as tumor regression at 300 mg/kg, po qd measured on last day of dosing. The format is functional. Summed up:
as §1

The subject of series [6] is BaF3. As to the kind of experiment: Antitumor activity against mouse BA/F3 cells expressing Kit exon 11 deletion (557 to 558 residues) and V654 mutant (unknown origin) allografted in CB17 SCID mouse assessed as tumor regression at 300 mg/kg, po qd measured on last day of dosing. The class given is functional. An outline of the steps: as §1
The test system of series [7] is Mast/stem cell growth factor receptor Kit (Homo sapiens), P10721 [UNDEFINED MUTATION].
In series [8] the target is Mast/stem cell growth factor receptor Kit (Homo sapiens) (UniProt P10721).
Series [9] shares this target. This is another data set of the same source.
Series [10] has the same target. This is another data set of the same source.
Series [11] shares this target. The source holds these as a separate data set.
Series [12] concerns Mast/stem cell growth factor receptor Kit (Homo sapiens), P10721 [UNDEFINED MUTATION]. The source holds these as a separate data set.
For series [13] the test system is unchanged. The source holds these as a separate data set.
Series [14] shares this test system. The source holds these as a separate data set.
For series [15], the system named is Mast/stem cell growth factor receptor Kit (Homo sapiens), P10721 [V560D].
Series [16] relates to Mast/stem cell growth factor receptor Kit (Homo sapiens), P10721 [V560D,D816H].
Series [17] relates to Platelet-derived growth factor receptor alpha (Homo sapiens), P16234 [V561D,D842V].
Series [18] concerns BaF3. As to the kind of experiment: Antitumor activity against mouse BA/F3 cells expressing Kit exon 11 deletion (557 to 558 residues) and D816H mutant (unknown origin) allografted in CB17 SCID mouse assessed as inhibition of tumor growth at 100 mg/kg, po qd measured on last day of dosing. The format is functional. The settings on record: read-out: TGI. Summed up:
as §1

Series [19] has as its system BaF3. The series is described as follows: Antitumor activity against mouse BA/F3 cells expressing Kit exon 11 deletion (557 to 558 residues) and D816H mutant (unknown origin) allografted in CB17 SCID mouse assessed as tumor regression at 100 mg/kg, po qd measured on last day of dosing. The format is functional. Summed up:
as §1

Series [20] has as its system Mast/stem cell growth factor receptor Kit (Homo sapiens), P10721 [UNDEFINED MUTATION]. The source holds these as a separate data set.
Series [21] shares this test system. The source holds these as a separate data set.
Series [22] has as its target Vascular endothelial growth factor receptor 2 (Homo sapiens) (UniProt P35968).
In series [23] the target is Mast/stem cell growth factor receptor Kit (Homo sapiens) (UniProt P10721). This is another data set of the same source.
Series [24] relates to Mast/stem cell growth factor receptor Kit (Homo sapiens), P10721 [UNDEFINED MUTATION]. This is another data set of the same source.
Series [25] concerns Mast/stem cell growth factor receptor Kit (Homo sapiens), P10721 [V560D,V654A].
Series [26] has as its system Mast/stem cell growth factor receptor Kit (Homo sapiens), P10721 [D816V].
Series [27] deals with Platelet-derived growth factor receptor alpha (Homo sapiens) (UniProt P16234).
Series [28] relates to BaF3. The series is described as follows: Antitumor activity against mouse BA/F3 cells expressing Kit exon 11 deletion (557 to 558 residues) and V654 mutant (unknown origin) allografted in CB17 SCID mouse assessed as inhibition of tumor growth at 80 mg/kg, po qd measured on last day of dosing. The format is functional. The following applies: read-out: TGI. Summed up:
as §1

The test system of series [29] is BaF3. The series is described as follows: Antitumor activity against mouse BA/F3 cells expressing Kit exon 11 deletion (557 to 558 residues) and V654 mutant (unknown origin) allografted in CB17 SCID mouse assessed as tumor regression at 80 mg/kg, po qd measured on last day of dosing. The class given is functional. Summed up:
as §1

Series [30] is filed under the species Homo sapiens. The series is described as follows: Selectivity index, ratio of GI50 for inhibition of Kit exon 11 deletion and D816H mutant (unknown origin) transfected in mouse BA/F3 cells assessed as inhibition of cell growth to GI50 for inhibition of KDR (unknown origin) transfected in mouse BA/F3 cells assessed as inhibition of cell growth. The format is cell-based.

A short description of series [31]: Protein binding in rat plasma. The following applies: pooled result: one value given for 4 cell lines, strains, targets or settings, read-out: PPB (converted). The format is ADME, cell-free.

Each structure is given as a SMILES string. A value given as a limit tells only on which side of the number the result lay.

Chain of Platelet-derived growth factor receptor alpha (Homo sapiens), P16234 [V561D,D842V] (P16234 whole entry V561D/D842V, the tested form may be a part): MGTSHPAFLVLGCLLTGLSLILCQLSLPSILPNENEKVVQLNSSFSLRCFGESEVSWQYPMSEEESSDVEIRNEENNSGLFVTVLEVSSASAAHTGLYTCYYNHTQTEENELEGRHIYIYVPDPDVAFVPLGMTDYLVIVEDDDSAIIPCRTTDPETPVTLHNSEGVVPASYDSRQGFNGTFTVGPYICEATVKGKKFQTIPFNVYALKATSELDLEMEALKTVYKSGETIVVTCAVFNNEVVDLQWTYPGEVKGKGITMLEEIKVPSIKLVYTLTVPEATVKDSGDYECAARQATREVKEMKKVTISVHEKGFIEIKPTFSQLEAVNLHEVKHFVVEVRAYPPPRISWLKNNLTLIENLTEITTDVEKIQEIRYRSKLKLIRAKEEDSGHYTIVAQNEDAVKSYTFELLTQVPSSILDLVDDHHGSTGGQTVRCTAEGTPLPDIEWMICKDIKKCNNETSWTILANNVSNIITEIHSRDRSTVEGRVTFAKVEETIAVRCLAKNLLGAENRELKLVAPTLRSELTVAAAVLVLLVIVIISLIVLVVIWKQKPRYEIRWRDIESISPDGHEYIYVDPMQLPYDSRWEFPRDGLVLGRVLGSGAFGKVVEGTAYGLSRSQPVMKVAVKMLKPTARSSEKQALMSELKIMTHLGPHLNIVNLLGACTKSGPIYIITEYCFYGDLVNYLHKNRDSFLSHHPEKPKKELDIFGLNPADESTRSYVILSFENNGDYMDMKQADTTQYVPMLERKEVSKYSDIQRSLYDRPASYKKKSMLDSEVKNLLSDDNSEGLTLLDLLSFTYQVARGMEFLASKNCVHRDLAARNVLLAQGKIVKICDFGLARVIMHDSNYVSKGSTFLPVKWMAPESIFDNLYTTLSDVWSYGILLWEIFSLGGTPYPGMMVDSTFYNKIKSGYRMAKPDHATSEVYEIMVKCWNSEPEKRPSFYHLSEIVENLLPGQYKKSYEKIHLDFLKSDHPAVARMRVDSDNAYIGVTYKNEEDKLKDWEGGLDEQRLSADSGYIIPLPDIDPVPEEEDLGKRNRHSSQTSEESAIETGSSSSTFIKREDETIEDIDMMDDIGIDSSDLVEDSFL
Chain of Mast/stem cell growth factor receptor Kit (Homo sapiens), P10721 [V560D,D816H] (P10721 whole entry V560D/D816H): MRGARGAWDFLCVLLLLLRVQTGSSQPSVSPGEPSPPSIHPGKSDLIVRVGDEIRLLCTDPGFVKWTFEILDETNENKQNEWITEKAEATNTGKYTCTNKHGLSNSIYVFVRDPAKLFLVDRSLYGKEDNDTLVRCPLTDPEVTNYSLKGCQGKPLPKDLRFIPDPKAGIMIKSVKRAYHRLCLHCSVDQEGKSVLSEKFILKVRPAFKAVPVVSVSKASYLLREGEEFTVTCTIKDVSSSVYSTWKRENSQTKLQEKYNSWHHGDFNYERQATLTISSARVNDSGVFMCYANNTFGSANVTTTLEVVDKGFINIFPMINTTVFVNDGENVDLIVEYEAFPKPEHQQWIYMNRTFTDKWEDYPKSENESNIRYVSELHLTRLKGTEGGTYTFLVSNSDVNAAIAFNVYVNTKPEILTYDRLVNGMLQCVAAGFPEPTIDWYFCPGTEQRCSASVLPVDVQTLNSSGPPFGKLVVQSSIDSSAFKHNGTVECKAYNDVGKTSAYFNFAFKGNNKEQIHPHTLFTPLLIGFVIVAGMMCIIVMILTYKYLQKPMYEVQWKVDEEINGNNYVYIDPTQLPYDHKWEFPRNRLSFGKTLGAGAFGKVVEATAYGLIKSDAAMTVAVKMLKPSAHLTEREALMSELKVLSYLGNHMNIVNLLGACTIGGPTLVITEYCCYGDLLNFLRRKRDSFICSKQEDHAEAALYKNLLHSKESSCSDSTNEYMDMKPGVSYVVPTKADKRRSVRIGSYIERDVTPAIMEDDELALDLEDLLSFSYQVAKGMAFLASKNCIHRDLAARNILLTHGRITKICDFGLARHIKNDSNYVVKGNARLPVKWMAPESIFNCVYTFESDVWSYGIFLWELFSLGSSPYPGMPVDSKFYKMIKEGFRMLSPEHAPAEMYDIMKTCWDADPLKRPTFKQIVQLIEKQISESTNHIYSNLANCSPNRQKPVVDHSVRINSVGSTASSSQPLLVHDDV
Chain of Mast/stem cell growth factor receptor Kit (Homo sapiens) (P10721 whole entry): as the sequence (P10721 whole entry V560D/D816H) above, with D560V, H816D counted along it
Chain of Mast/stem cell growth factor receptor Kit (Homo sapiens), P10721 [UNDEFINED MUTATION] (P10721 whole entry, looked up, stated change not applied): as the sequence (P10721 whole entry V560D/D816H) above, with D560V, H816D counted along it
Chain of Platelet-derived growth factor receptor beta (Homo sapiens) (P09619 whole entry, the tested form may be a part): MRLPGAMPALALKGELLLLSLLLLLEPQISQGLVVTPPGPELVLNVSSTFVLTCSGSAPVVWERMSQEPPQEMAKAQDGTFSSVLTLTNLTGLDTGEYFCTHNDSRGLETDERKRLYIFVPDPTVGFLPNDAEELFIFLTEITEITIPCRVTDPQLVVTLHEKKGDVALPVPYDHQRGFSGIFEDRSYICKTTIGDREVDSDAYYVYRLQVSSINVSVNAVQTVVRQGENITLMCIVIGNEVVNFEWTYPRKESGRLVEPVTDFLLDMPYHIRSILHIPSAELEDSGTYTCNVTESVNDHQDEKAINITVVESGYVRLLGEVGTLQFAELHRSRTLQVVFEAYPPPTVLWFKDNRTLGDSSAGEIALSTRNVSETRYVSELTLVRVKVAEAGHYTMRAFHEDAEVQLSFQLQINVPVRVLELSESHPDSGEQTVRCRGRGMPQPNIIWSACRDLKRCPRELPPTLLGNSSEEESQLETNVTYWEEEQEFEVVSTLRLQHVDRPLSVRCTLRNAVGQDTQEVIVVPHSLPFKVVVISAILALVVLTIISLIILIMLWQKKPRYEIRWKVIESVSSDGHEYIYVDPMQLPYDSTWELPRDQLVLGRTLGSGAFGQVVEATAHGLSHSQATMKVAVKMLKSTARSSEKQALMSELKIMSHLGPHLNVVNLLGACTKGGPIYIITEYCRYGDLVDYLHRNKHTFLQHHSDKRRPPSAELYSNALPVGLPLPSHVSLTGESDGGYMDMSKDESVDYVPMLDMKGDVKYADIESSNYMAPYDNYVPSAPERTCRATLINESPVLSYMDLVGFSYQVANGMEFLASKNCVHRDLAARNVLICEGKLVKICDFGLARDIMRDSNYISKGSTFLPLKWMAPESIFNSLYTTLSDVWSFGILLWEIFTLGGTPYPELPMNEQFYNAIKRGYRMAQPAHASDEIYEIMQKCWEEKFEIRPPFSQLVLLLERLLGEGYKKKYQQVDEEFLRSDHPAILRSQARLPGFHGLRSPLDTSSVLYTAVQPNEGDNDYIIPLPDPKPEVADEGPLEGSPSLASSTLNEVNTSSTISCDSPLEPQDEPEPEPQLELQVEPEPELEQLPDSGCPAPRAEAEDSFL

For `Cc1ccc(NC(=O)c2ccc(CN3CCN(C)CC3)cc2)cc1Nc1nccc(-c2cccnc2)n1` [IMATINIB], in series [1], the concentration for 50% growth inhibition (GI50) (usually the concentration that inhibits growth by half) at 72 h is over 10000 nM. Also, the GI50 in series [2] is 102 nM; in [7], 535 to 537 nM; in series [8], 192 nM; in [9] it was 3950 nM; in series [10] it was 2750 nM; in [11] it was 17 nM. Also, the GI50 was 216 nM in [12]; 669 nM in series [13]; 312 nM in [14]; 70 nM in series [15]; 1190 nM in [16]; 567 nM in series [17]. The inhibition in vivo at 300 mg/kg in [3] came to 43%; in series [4], 34%. Besides, the Activity in [5] and in series [6] was 0% throughout.
Consider `CNC(=O)c1cc(Oc2ccc(NC(=O)Nc3ccc(Cl)c(C(F)(F)F)c3)c(F)c2)ccn1` [REGORAFENIB], for which the 50% growth inhibitory concentration (GI50) at 72 h in series [1] came out at 9950 nM. Also, the GI50 is 29 nM in series [2]; 231 to 234 nM in series [20]; 290 to 297 nM in [7]; 33 nM in series [21]; 114 nM in series [22]; 114 nM in series [8]. The GI50 in series [9] came out at 1270 nM; in [10], 833 nM; in series [23], 943 nM; in [12] it was 63 nM; in series [24] it was 49 nM; in series [14], 47 nM. Besides, the concentration for 50% growth inhibition (GI50) in series [15] worked out at 108 nM; in [25], 549 nM; in [16] it was 834 nM; in series [26], 2370 nM; in [27] it was 51 nM; in [17], 522 nM. Moreover, the inhibition in vivo at 100 mg/kg in series [18] was over 100%. Besides, the Activity in [19] is 39%.
Turning to `Cn1cc(-c2cc3c(N4CCN(c5ncc([C@@](C)(N)c6ccc(F)cc6)cn5)CC4)ncnn3c2)cn1` [AVAPRITINIB], the GI50 at 72 h in series [1] came out at 4080 nM. The GI50 in series [2] was 22 nM; in [20] it was 292 nM; in series [7], 17 nM; in series [21] it was 860 nM; in series [22], 4950 nM; in series [8] it was 167 nM. Also, the GI50 in [9] was determined as 751 nM; in series [10], 69 nM; in series [11], 78 nM; in [23] it was 117 nM; in series [12] it was 19 nM; in series [24], 34 nM. In addition, the concentration for 50% growth inhibition (GI50) was 42 nM in [15], 427 nM in series [25], 29 nM in series [16] and 8 nM in [26].
Consider `CCN(CC)CCNC(=O)c1c(C)[nH]c(/C=C2\C(=O)Nc3ccc(F)cc32)c1C` [SUNITINIB], for which the GI50 at 72 h in series [1] was 4790 nM. In addition, the GI50 in [2] was 114 nM; in series [7], 398 to 400 nM; in [9], 12 nM; in series [11] it was 4 nM; in series [12], 214 nM; in series [13] it was 782 nM. The 50% growth inhibitory concentration (GI50) in series [24] turned out to be 271 nM; in series [16] it was 696 nM; in [27], 30 nM; in series [17], 631 nM. For the same molecule, in [28], the inhibition in vivo at 80 mg/kg is over 100%. The Activity in [29] is on record as 87%.
Regarding `COc1cc(F)c2c(Nc3ccc(NC(=O)Cn4cc(C(C)C)nn4)cc3)ncnc2c1`, the 50% growth inhibitory concentration (GI50) at 72 h in [1] is over 10000 nM. The Selectivity index (KDR GI50 / Kit GI50) in series [30] was over 400. Also, the fraction unbound in [31] was 0.003. Also, the GI50 is 2 nM in series [20], 25 nM in series [7], 68 nM in series [21] and over 10000 nM in series [22].
